This is an account of results in ChEMBL document CHEMBL3992565, “Discovery of [1,2,3]Triazolo[4,5-d]pyrimidine Derivatives as Novel LSD1 Inhibitors” (ACS Med Chem Lett, 2017).

In series [1] the target is T1, Lysine-specific histone demethylase 1A (Homo sapiens, UniProt O60341). Kind of series: Inhibition of full length recombinant LSD1 (unknown origin) expressed in Escherichia coli […] using H3K4me2 as substrate by fluorescence assay.
Series [2] deals with T1, Lysine-specific histone demethylase 1A. The conditions noted are these: 600 uM.
Series [3] relates to MGC-803. Kind of series: Antiproliferative activity against human MGC803 cells after 5 days by MTT assay. The conditions noted are these: MGC-803, 120 h. On the technique in general: Tetrazolium dyes change colour on reduction, which living cells bring about.
In series [4] the target is T2, MAO-A (Homo sapiens, UniProt P21397).
T2 sequence (P21397 whole entry): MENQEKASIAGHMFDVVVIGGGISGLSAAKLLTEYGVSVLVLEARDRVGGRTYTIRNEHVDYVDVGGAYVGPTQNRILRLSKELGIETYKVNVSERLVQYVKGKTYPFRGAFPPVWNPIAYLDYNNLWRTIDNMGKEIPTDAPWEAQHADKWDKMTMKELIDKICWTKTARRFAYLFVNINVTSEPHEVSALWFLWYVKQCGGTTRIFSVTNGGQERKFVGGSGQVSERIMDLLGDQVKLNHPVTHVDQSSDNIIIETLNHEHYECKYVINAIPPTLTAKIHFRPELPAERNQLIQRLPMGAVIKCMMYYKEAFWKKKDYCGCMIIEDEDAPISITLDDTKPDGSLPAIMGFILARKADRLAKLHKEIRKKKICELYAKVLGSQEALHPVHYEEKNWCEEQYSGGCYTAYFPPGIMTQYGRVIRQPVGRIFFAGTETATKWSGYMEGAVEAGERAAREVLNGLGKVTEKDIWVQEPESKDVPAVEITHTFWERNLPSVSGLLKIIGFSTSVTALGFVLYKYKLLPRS
The series can be described thus: Inhibition of MAO-A (unknown origin) at 10 uM using luciferin-derived luminogenic substrate by MAO-Glo assay relative to control. As to conditions: MAO-A enzyme (unknown origin), probe luciferin-derived luminogenic substrate.

Series [5] deals with MGC-803. The series can be described thus: Effect on LSD1 expression in human MGC803 cells up to 4 uM after 5 days by DAPI staining based immunofluorescence assay. It is filed as cell-based. As to conditions: mgc-803, 120 h. A digest of the protocol: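 MGC-803 cells were seeded in 96-well plates and treated for 5 days at the indicated concentrations. LSD1 was stained by immunofluorescence, with DAPI used for cell counting. Each well was scored over 12 fields by high content analysis. Data are mean ± SD from at least three experiments.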

Series [6] is filed under the species Homo sapiens. The series can be described thus: Activity at histone demethylase in human MGC803 cells assessed as effect on H3K9me1 level up to 4 uM after 5 days by Western blot method. It is filed as cell-based. In short, it runs like this: (§1)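 MGC-803 gastric cancer cells, which overexpress LSD1, were treated at the indicated concentrations. Several histone methylation marks were then probed by Western blot. Each experiment was run independently at least three times.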

Series [7] is filed under the species Homo sapiens. Kind of series: Activity at histone lysine methyltransferase in human MGC803 cells assessed as effect on H3K4me3 level up to 4 uM after 5 days by Western blot method. It is filed as cell-based. A digest of the protocol:
as §1
(Immunoblotting shows a protein as a band on a membrane.)

Series [8] deals with MGC-803. Kind of series: Antimigratory activity against human MGC803 cells assessed as accumulation of E-cadherin at 0.5 to 2 uM after 24 hrs by Western blot method. It is filed as functional, cell-based. In short, it runs like this: (§2)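 MGC-803 cells were exposed for 24 h to three low concentrations. E-cadherin (epithelial marker) and N-cadherin (mesenchymal marker) were then probed by Western blot. Data are mean ± SD from at least three experiments.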

Series [9] is filed under the species Homo sapiens. Kind of series: Activity at histone demethylase in human MGC803 cells assessed as effect on H3K4me3 level up to 4 uM after 5 days by Western blot method. It is filed as cell-based. In short, it runs like this: as §1
The subject of series [10] is MGC-803. The series can be described thus: Antimigratory activity against human MGC803 cells at lower concentration after 24 hrs by Hoechst 33258 staining based transwell assay. It is filed as functional, cell-based. In short, it runs like this: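 Migration was measured by transwell assay read by high content analysis. MGC-803 cells were treated for 24 h at three low concentrations. Data are mean ± SD from at least three independent experiments, with significance at p < 0.01.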

Series [11] has as its target T2, MAO-A. Kind of series: Inhibition of MAO-A (unknown origin) at 1 uM using luciferin-derived luminogenic substrate by MAO-Glo assay relative to control. The conditions noted are these: MAO-A enzyme (unknown origin), probe luciferin-derived luminogenic substrate.
Series [12] is filed under the species Homo sapiens. The series can be described thus: Activity at histone lysine methyltransferase in human MGC803 cells assessed as effect on H3K9me2 level up to 4 uM after 5 days by Western blot method. It is filed as cell-based. In short, it runs like this:
as §1

For series [13], the species on record is Homo sapiens. The series can be described thus: Activity at histone demethylase in human MGC803 cells assessed as effect on H3K9me2 level up to 4 uM after 5 days by Western blot method. It is filed as cell-based. In short, it runs like this:
as §1

Series [14] has as its target T3, MAO-B (Homo sapiens, UniProt P27338).
T3 sequence (P27338 whole entry): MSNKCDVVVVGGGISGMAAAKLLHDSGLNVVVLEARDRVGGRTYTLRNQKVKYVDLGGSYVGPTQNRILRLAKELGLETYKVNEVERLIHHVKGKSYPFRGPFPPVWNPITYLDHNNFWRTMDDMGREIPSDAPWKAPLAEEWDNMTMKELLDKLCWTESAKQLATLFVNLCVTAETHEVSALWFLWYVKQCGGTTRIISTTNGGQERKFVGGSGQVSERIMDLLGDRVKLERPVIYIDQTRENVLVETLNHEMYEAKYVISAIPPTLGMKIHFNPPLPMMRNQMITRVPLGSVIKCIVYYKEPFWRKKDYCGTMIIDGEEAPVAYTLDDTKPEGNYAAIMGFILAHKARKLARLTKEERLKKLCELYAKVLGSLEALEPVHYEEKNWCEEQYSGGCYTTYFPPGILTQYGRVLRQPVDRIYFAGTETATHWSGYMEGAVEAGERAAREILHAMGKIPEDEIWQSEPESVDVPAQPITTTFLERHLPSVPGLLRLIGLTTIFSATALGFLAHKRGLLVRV
Kind of series: Inhibition of MAO-B (unknown origin) at 1 uM using luciferin-derived luminogenic substrate by MAO-Glo assay relative to control. As to conditions: MAO-B enzyme (unknown origin), probe luciferin-derived luminogenic substrate.

The species named for series [15] is Homo sapiens. The series can be described thus: Activity at histone lysine methyltransferase in human MGC803 cells assessed as effect on H3K9me1 level up to 4 uM after 5 days by Western blot method. It is filed as cell-based. In short, it runs like this: as §1
Series [16] addresses T3, MAO-B. Kind of series: Inhibition of MAO-B (unknown origin) at 10 uM using luciferin-derived luminogenic substrate by MAO-Glo assay relative to control. As to conditions: MAO-B enzyme (unknown origin), probe luciferin-derived luminogenic substrate.
Series [17] deals with MGC-803. Kind of series: Antimigratory activity against human MGC803 cells assessed as decrease in N-cadherin level at 0.5 to 2 uM after 24 hrs by Western blot method. It is filed as functional, cell-based. A digest of the protocol:
as §2

The source made the active and inactive calls. The calls are words filed in the database; no cut-off is given here.

Usually IC50 stands for the midpoint of a concentration-inhibition curve. The inhibition is the change of the read-out against control, counted positive when it falls.

As to `O=C(O)c1ccc(CN2CCC(CN[C@@H]3C[C@H]3c3ccccc3)CC2)cc1` [GSK2879552], the results for the IC50 in series [1] and in series [3] were 0.041 µM and more than 125 µM, respectively. For the same compound, the inhibition result in series [2] is “inactive”.

Take `c1ccc(CSc2nc(Sc3ccccn3)c3nnn(Cc4ccccc4)c3n2)cc1`: the inhibition at 10 µM was 59% in [4] and 39% in series [16]. For the same compound, in series [5], the Activity entry was “Non-Toxic”. In addition, the result in [6], in [7], in [9], in series [12], in series [13] and in series [15] was inactive. The outcome in [8], in series [10] and in series [17] was Active. Also, the values for the inhibition at 1 µM in [11] and in series [14] were 34% and 11%, respectively. The compound further had an IC50 in series [3] of 7.64 µM.
